Columns and labels:
L1210 = test: Cytotoxicity against mouse L1210 cells after 72 hrs by coulter counter analysis; type: functional; conditions: L1210, 72 h, read-out: ED50 (the source's name)
How it was run: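 Murine L1210 leukemia cells grown in suspension in Fischer's medium with 10% horse serum, 37 °C. Cells exposed to nitrosoureas for 72 h, then counted by Coulter counter, two independent samples in duplicate per concentration. ED50 (concentration inhibiting growth by 50%) estimated from dose-response curves pooled from at least three separate experiments.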

[1] = Alkylating activity of the compound relative to 1,3-bis-(2-chloroethyl)-1-nitrosourea; type: physicochemical
[2] = Carbamoylating activity of the compound at 5 umol by liquid scintillation spectrometry in presence of [14C]-lysine relative to 1,3-bis-(2-chloroethyl)-1-nitrosourea; type: physicochemical

| SMILES | EC50 (L1210) | fold change (FC) [1] | fold change (FC) [2] |
| --- | --- | --- | --- |
| Cc1cn([C@H]2C[C@H](O)[C@@H](CNC(=O)N(C)N=O)O2)c(=O)[nH]c1=O | 95 µM | 0.05 | 1 |
| Cc1cn([C@H]2C[C@H](NC(=O)N(C)N=O)[C@@H](CO)O2)c(=O)[nH]c1=O | 1 µM | 0.05 | 0.9 |
| Cc1cn([C@H]2C[C@H](O)[C@@H](CNC(=O)N(CCCl)N=O)O2)c(=O)[nH]c1=O | 6.6 µM | 0.47 | 1.6 |
| Cc1cn([C@H]2C[C@H](NC(=O)N(CCCl)N=O)[C@@H](CO)O2)c(=O)[nH]c1=O | 1.5 µM | 2.1 | 0.9 |
| O=NN(CCCl)C(=O)NCCCl [CARMUSTINE] | 4 µM |  |  |
| Cc1cn([C@H]2C[C@H](O)[C@@H](CN(N=O)C(=O)NCCCl)O2)c(=O)[nH]c1=O | 4.2 µM | 0.06 | 1.6 |
